The record followed here is ChEMBL document CHEMBL1121364, “Nucleoside conjugates as potential antitumor agents. 3. Synthesis and antitumor activity of 1-(beta-D-arabinofuranosyl)cytosine conjugates of corticosteroids” (1980).

SMILES strings stand for the structures.

Test [1] has as its system L1210. The test is described as follows: Antitumor activity in the mice with intraperitoneal implanted L1210 lymphoid leukemia at the dose of 34.8 and 56.1 mg/kg/day x 5 was determined as mean survival of treated group compared to untreated; 9.5/9. It is filed as functional, Mus musculus. The essentials: (§1)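 C3D2F1/J female mice (C3H/HeJ female × DBA/2J male), groups of six to eight, average weight 25 g. Inoculated ip with 1 × 10^6 L1210 ascites cells taken from DBA/2Ha donor mice bearing 3-5 day old tumors. Compounds were dissolved in 0.154 N NaOH, neutralized with 0.154 N HCl (final 0.9% NaCl), and given ip daily for 5 days from 24 h post-implant. Median survival T/C; ILS = (T/C − 1) × 100; 30-day survivors counted.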

The subject of test [2] is L1210. The test is described as follows: Antitumor activity in mice with intraperitoneal implanted L1210 lymphoid leukemia at the dose 9.2 and 14.9 mg/kg/day x 5 was determined as weight change (g/mouse) on 8th day. In kind it is functional. The essentials: (§2)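 C3D2F1/J female mice (C3H/HeJ × DBA/2J), groups of six to eight, average 25 g, inoculated ip with 1 × 10^6 L1210 ascites cells taken from DBA/2Ha donor mice carrying 3-5 day tumors. Compound dissolved in 0.154 N NaOH, then neutralized with 0.154 N HCl to give 0.9% NaCl. Given ip daily for 5 consecutive days starting 24 h after implantation. Body weight change per mouse recorded on day 8.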

The subject of test [3] is L1210. The experiment in a line: Antitumor activity in the mice with intraperitoneal implanted L1210 lymphoid leukemia at the dose of 9.2 and 14.9 mg/kg/day x 5 was determined as mean survival of treated group compared to untreated; 9.5/9. In kind it is functional, Mus musculus.
Test [4] concerns L1210. The test is described as follows: Antitumor activity in mice with intraperitoneal implanted L1210 lymphoid leukemia at the dose 34.8 and 56.1 mg/kg/day x 5 was determined as weight change (g/mouse) on 8th day. It is filed as functional. The essentials: as §2
For test [5], the system named is L1210. The test is described as follows: Antitumor activity in the mice with intraperitoneal implanted L1210 lymphoid leukemia at the dose 34.8 and 56.1 mg/kg/day x 5 was determined and number of animals survived on 30 th day were reported; 0/8. In kind it is functional, Mus musculus. In outline: (§3)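 Female C3D2F1/J mice (C3H/HeJ × DBA/2J), groups of six to eight, average weight 25 g. Each mouse got 1 × 10^6 L1210 ascites cells ip, taken from DBA/2Ha donor mice bearing 3-5 day tumors. Compound was dissolved in 0.154 N NaOH and neutralized with 0.154 N HCl (final 0.9% NaCl). Dosed ip daily ×5, starting 24 h after implant. Recorded body weight change on day 8, survival range, median survival and 30-day survivors. ILS = (T/C − 1) × 100.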

The subject of test [6] is L1210. The test is described as follows: Antitumor activity in the mice with intraperitoneal implanted L1210 lymphoid leukemia at the dose 34.8 and 56.1 mg/kg/day x 5 was determined as Survival time in days; Range is 8-9 days. It is filed as functional, Mus musculus. The essentials:
as §3

Test [7] relates to L1210. The experiment in a line: Antitumor activity in the mice with intraperitoneal implanted L1210 lymphoid leukemia at the dose 9.2 and 14.9 mg/kg/day x 5 was determined as percentage increase in the life span as compared with control tumor bearers. It is filed as functional, Mus musculus. In outline:
as §1

Test [8] deals with L1210. The test is described as follows: Antitumor activity in the mice with intraperitoneal implanted L1210 lymphoid leukemia at the dose 9.2 and 14.9 mg/kg/day x 5 was determined as Survival time in days; Range is 8-10 days. In kind it is functional, Mus musculus. In outline: as §1
Test [9] deals with L1210. The test is described as follows: Antitumor activity in the mice with intraperitoneal implanted L1210 lymphoid leukemia at the dose 34.8 and 56.1 mg/kg/day x 5 was determined as percentage increase in the life span as compared with control tumor bearers. In kind it is functional, Mus musculus. The essentials:
as §3

Test [10] deals with L1210. The experiment in a line: Antitumor activity in the mice with intraperitoneal implanted L1210 lymphoid leukemia at the dose 9.2 and 14.9 mg/kg/day x 5 was determined and number of animals survived on 30 th day were reported; 0/6. In kind it is functional, Mus musculus. In outline:
as §1

The test system of test [11] is L1210. The experiment in a line: Antitumor activity in the mice with intraperitoneal implanted L1210 lymphoid leukemia at the dose of 5 mg/kg/day x 5 was determined as mean survival of treated group compared to untreated; 13.5/9. In kind it is functional, Mus musculus. The essentials:
as §1

The test system of test [12] is L1210. The test is described as follows: Antitumor activity in the mice with intraperitoneal implanted L1210 lymphoid leukemia at the dose of 18.2 mg/kg/day x 5 was determined as mean survival of treated group compared to untreated; 14.5/10. In kind it is functional, Mus musculus. The essentials:
as §1

The test system of test [13] is L1210. The experiment in a line: Antitumor activity in mice with intraperitoneal implanted L1210 lymphoid leukemia at the dose 9.2 mg/kg/day x 5 was determined as weight change (g/mouse) on 8th day. It is filed as functional. The essentials: as §2
Test [14] has as its system L1210. The experiment in a line: Antitumor activity in mice with intraperitoneal implanted L1210 lymphoid leukemia at the dose 18.2 mg/kg/day x 5 was determined as weight change (g/mouse) on 8th day. It is filed as functional. The essentials:
as §2

Test [15] concerns L1210. The test is described as follows: Antitumor activity in the mice with intraperitoneal implanted L1210 lymphoid leukemia at the dose of 9.2 mg/kg/day x 5 was determined as mean survival of treated group compared to untreated; 17/9. It is filed as functional, Mus musculus.
The test system of test [16] is L1210. The test is described as follows: Antitumor activity in mice with intraperitoneal implanted L1210 lymphoid leukemia at the dose 25 mg/kg/day x 5 was determined as weight change (g/mouse) on 8th day. In kind it is functional. In outline: as §2
Test [17] has as its system L1210. The experiment in a line: Antitumor activity in mice with intraperitoneal implanted L1210 lymphoid leukemia at the dose 5 mg/kg/day x 5 was determined as weight change (g/mouse) on 8th day. It is filed as functional. The essentials: as §2
Test [18] relates to L1210. The experiment in a line: Antitumor activity in the mice with intraperitoneal implanted L1210 lymphoid leukemia at the dose 9.2 mg/kg/day x 5 was determined as Survival time in days; Range is 14-42 days. It is filed as functional, Mus musculus. In outline:
as §1

Test [19] has as its system L1210. The experiment in a line: Antitumor activity in the mice with intraperitoneal implanted L1210 lymphoid leukemia at the dose 18.2 mg/kg/day x 5 was determined and number of animals survived on 30 th day were reported; 0/8. It is filed as functional, Mus musculus. In outline:
as §3

The test system of test [20] is L1210. The experiment in a line: Antitumor activity in the mice with intraperitoneal implanted L1210 lymphoid leukemia at the dose 25 mg/kg/day x 5 was determined and number of animals survived on 30 th day were reported; 0/8. In kind it is functional, Mus musculus. In outline: as §3
Test [21] deals with L1210. The test is described as follows: Antitumor activity in the mice with intraperitoneal implanted L1210 lymphoid leukemia at the dose 25 mg/kg/day x 5 was determined as Survival time in days; Range is 9-16 days. It is filed as functional, Mus musculus. The essentials:
as §3

Test [22] has as its system L1210. The test is described as follows: Antitumor activity in the mice with intraperitoneal implanted L1210 lymphoid leukemia at the dose 5 mg/kg/day x 5 was determined as Survival time in days; Range is 9-22 days. It is filed as functional, Mus musculus. The essentials:
as §3

The test system of test [23] is L1210. The experiment in a line: Antitumor activity in the mice with intraperitoneal implanted L1210 lymphoid leukemia at the dose 5 mg/kg/day x 5 was determined and number of animals survived on 30 th day were reported; 0/7. In kind it is functional, Mus musculus. In outline:
as §3

Test [24] deals with L1210. The experiment in a line: Antitumor activity in the mice with intraperitoneal implanted L1210 lymphoid leukemia at the dose 5 mg/kg/day x 5 was determined as percentage increase in the life span as compared with control tumor bearers. In kind it is functional. The following applies: Mus musculus, L1210, ip. In outline: as §3
For test [25], the system named is L1210. The test is described as follows: Antitumor activity in the mice with intraperitoneal implanted L1210 lymphoid leukemia at the dose 9.2 mg/kg/day x 5 was determined as percentage increase in the life span as compared with control tumor bearers. The following applies: Mus musculus, L1210, ip. In kind it is functional. The essentials:
as §1

Test [26] relates to L1210. The test is described as follows: Antitumor activity in the mice with intraperitoneal implanted L1210 lymphoid leukemia at the dose 18.2 mg/kg/day x 5 was determined as percentage increase in the life span as compared with control tumor bearers. In kind it is functional. The note with it: Mus musculus, L1210, ip. In outline:
as §3

In test [27] the test system is L1210. The experiment in a line: Antitumor activity in the mice with intraperitoneal implanted L1210 lymphoid leukemia at the dose 18.2 mg/kg/day x 5 was determined as Survival time in days; Range is 10-19 days. It is filed as functional, Mus musculus. The essentials: as §3
Test [28] deals with L1210. The experiment in a line: Antitumor activity in the mice with intraperitoneal implanted L1210 lymphoid leukemia at the dose 9.2 mg/kg/day x 5 was determined and number of animals survived on 30 th day were reported; 1/7. It is filed as functional, Mus musculus. In outline: as §1
Test [29] concerns L1210. The test is described as follows: Antitumor activity in the mice with intraperitoneal implanted L1210 lymphoid leukemia at the dose 25 mg/kg/day x 5 was determined as percentage increase in the life span as compared with control tumor bearers. In kind it is functional. The following applies: Mus musculus, L1210, ip. The essentials: as §3

For `C[C@@H]1C[C@H]2[C@@H]3CCC4=CC(=O)C=C[C@]4(C)[C@@]3(F)[C@@H](O)C[C@]2(C)[C@@]1(O)C(=O)CO.Nc1ccn([C@@H]2O[C@H](CO)[C@@H](O)[C@@H]2O)c(=O)n1`, the results for the T/C with L1210 [1] and in the test with L1210 [3] were 8.5 and 9.5, respectively. For the same molecule, the Weight change in the test on L1210 [2] is recorded as -4.23 g mouse-1; with L1210 [4] it was -2.72 g mouse-1. In addition, the Survivors in the test with L1210 [5] and with L1210 [10] was 0 throughout. Also, the Survival time in the test on L1210 [6] and in the test on L1210 [8] was 8 days throughout. Besides, the ILS with L1210 [7] is recorded as -14%; in the test on L1210 [9] it was -6%.

Take `Nc1ccn([C@@H]2O[C@H](CO)[C@@H](O)[C@@H]2O)c(=O)n1` [CYTARABINE]: the T/C in the test on L1210 [11] was 13.5; in the test with L1210 [12], 14.5; in the test on L1210 [15], 17. Moreover, the Weight change is -0.63 g mouse-1 in the test with L1210 [13], -3.64 g mouse-1 with L1210 [14], -3.8 g mouse-1 with L1210 [16] and 2 g mouse-1 with L1210 [17]. Also, the Survival time in the test with L1210 [18] is 14 days; with L1210 [21], 9 days; with L1210 [22], 9 days; in the test on L1210 [27], 10 days. Moreover, the Survivors is reported as 0 in the test with L1210 [19], 0 with L1210 [20], 0 in the test with L1210 [23] and 1 in the test with L1210 [28]. In addition, in the test on L1210 [24], the ILS at 5 mg/kg/day was determined as 50%. Further, the ILS at 9.2 mg/kg/day with L1210 [25] was determined as 89%. For the same molecule, the ILS at 18.2 mg/kg/day in the test with L1210 [26] turned out to be 45%. The ILS at 25 mg/kg/day with L1210 [29] is 19%.
